# Source: PubChem
# SENP6 inh: inhibitors of human SENP6 protease; AID 2599; 330,000 compounds, 1.8% hits; Q9GZR1; inhibition, % at 10 µM; Recombinant SENP6 catalytic domain, aminoluciferin luminescence;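 active = inhibition above about 50% at the single tested dose, limit read from the data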;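 also: plate controls were DMSO wells with enzyme for no effect and DMSO wells lacking enzyme for full effect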
# SENP1 inh: blocks the human SENP1 SUMO protease catalytic domain | Q9P0U3 | recombinant SENP1 catalytic domain, CyPet-SUMO1-YPet FRET cleavage | inhibition, % at 10 µM | 360,000 compounds, 0.21% hits | AID 624204;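 active = inhibition at least 30% at 10 µM, raw YFP signal under a set limit, fluorescence ratio 0.5 to 1.5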;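 also: 0% = enzyme with DMSO and 100% = no enzyme wells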
# Target sequence (Q9P0U3 419-644 limits assumed): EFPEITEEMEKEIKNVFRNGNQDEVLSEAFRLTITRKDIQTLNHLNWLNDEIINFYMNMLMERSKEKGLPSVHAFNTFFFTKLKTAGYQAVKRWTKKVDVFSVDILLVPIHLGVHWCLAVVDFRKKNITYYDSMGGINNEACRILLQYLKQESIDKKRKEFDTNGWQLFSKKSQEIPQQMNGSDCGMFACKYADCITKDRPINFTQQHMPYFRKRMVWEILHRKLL
#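 Test system: hSENP1 catalytic domain, recombinant; Amount: 20 pM final SENP1 enzyme; Medium: Tris pH 8 buffer plus EDTA, NaCl, BME, BSA, NP40, catalase; Schedule: 50 min enzyme reaction, room temperature, light-protected; Technique: FRET fluorescence in CFP and YFP emission channels; Controls: no-enzyme wells low, DMSO-plus-enzyme wells high control.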
# Platelet DG rel: modulates dense granule release in human platelets; 300,000 compounds, 0.22% hits; human platelet-rich plasma, SFLLRN dense granule ATP release, luminescence; inhibition, %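 (compounds screened at 7.5 µM in platelet-rich plasma)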;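 active = mean replicate score, as percent of positive control, at or above 50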
# SENP8 block-1: SENP8 protease inhibition | AID 2540 | inhibition, % at 10 µM | purified SENP8, Z-RLRGG-aminoluciferin cleavage, luminescence | 330,000 compounds, 1.2% hits | Q96LD8; in the data active = inhibition above about 50%
# SENP8 block-2: inhibitors of human SENP8 protease; Q96LD8; recombinant SENP8, Nedd8 substrate fluorescence; inhibition, % at 20 µM; 360,000 compounds, 0.64% hits; in the data active = inhibition mostly above about 40%, no sharp cut-off; inactive = mostly below about 27%
# SENP7 inh: inhibitors of human SENP7 protease; inhibition, % at 5 µM; recombinant SENP7, Z-RLRGG-aminoluciferin luminescence, 40 min; 330,000 compounds, 1.5% hits; Q9BQF6;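 active = inhibition above about 50% at the single test dose, limit read from the data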;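 also: plate controls were DMSO with enzyme for no effect and no enzyme buffer wells for full effect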
# SENP8 confirm: human SENP8 inhibition, confirmed; Recombinant SENP8, Z-RLRGG-aminoluciferin luminescence, 60 min; shares compounds with SENP7 inh; inhibition, % at 12.5 µM; AID 488912; 6,200 compounds, 40% hits;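 active = mean inhibition across replicates above about 50%, limit read from the data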
# SENP6 confirm: human SENP6 inhibition, confirmed; shares compounds with SENP7 inh; recombinant SENP6, Z-RLRGG-aminoluciferin luminescence; inhibition, % at 12.5 µM; 6,200 compounds, 58% hits
# SENP7 confirm: confirmation of human SENP7 protease inhibitors | shares compounds with SENP7 inh | recombinant SENP7, Z-RLRGG-aminoluciferin luminescence, 40 min | inhibition, % at 12.5 µM | 6,200 compounds, 69% hits | AID 488917
# Casp3 SENP sel: caspase-3 inhibition (SENP selectivity assay); shares compounds with SENP7 inh; purified caspase-3, Z-DEVD-aminoluciferin luminescence, 60 min; inhibition, % at 12.5 µM; 6,200 compounds, 60% hits;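 active = mean inhibition above about 50%, limit read from the data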;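 also: plate controls were enzyme with DMSO for no effect and wells without caspase-3 for full effect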
# Target sequence (P42574 28-227 limits assumed): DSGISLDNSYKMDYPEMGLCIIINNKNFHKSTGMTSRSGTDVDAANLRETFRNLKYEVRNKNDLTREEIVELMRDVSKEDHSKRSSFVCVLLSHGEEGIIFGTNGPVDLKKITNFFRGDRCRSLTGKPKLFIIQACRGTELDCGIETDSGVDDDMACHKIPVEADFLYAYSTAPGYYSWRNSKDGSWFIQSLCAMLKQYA
# SENP luc ctr: luminescence interference (SENP counter-screen) | shares compounds with SENP7 inh | Pre-incubated SENP8/Z-RLRGG-aminoluciferin, luciferase luminescence interference | inhibition, % at 12.5 µM | 6,200 compounds, 39% hits;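 active = mean inhibition above about 50% when retested at one dose, limit read from the data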;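 also: plate controls were DMSO wells with completed reaction for no effect and substrate without enzyme for full effect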
# Active calls of the source: *; nt = no result shown. Shown are actives, neighbours in structure and some others; about 2.6% of the full set was active somewhere.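 The calls were made as follows, unless noted: active = mean inhibition above about 50% in the one-dose retest (limit read from the data); inactive = the rest.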
SMILES,SENP6 inh,SENP1 inh,Platelet DG rel,SENP8 block-1,SENP8 block-2,SENP7 inh,SENP8 confirm,SENP6 confirm,SENP7 confirm,Casp3 SENP sel,SENP luc ctr
Cc1ccc(/C=N/NC(=O)c2ccoc2C)s1,88*,0,16,74*,6,85*,-3,77*,95*,93*,80*
CCOC(=O)c1sc(NC(=O)c2ccccc2)cc1C,93*,-2,24,77*,-44,94*,57*,90*,100*,84*,39
O=C(Nc1ccc(N2CCCC2=O)cc1)c1cccc(F)c1,81*,2,24,72*,-4,89*,-12,16,62*,70*,49
COC(=O)c1nn(-c2ccc3c(c2)CCN3C(C)=O)cc1O,91*,1,52*,75*,-293,85*,-5,82*,97*,96*,84*
COc1ccc(O)c(-c2cc(-c3ccc(F)cc3)n[nH]2)c1,56*,-3,2,40,-10,43,62*,59*,78*,20,68*
CN(CCCNC(=O)CSc1cc(=O)n(C)c2cc(Cl)ccc12)Cc1ccccc1,8,0,-2,3,-19,75*,-14,-11,-14,2,-7
O=c1ccnc(S/C=C/c2ccccc2)[nH]1,83*,-1,10,71*,9,-2,78*,73*,89*,87*,76*
N/C(=N\OC(=O)CCC1CCCC1)c1ccccc1,69*,0,10,41,5,17,72*,71*,89*,83*,53*
COC(=O)c1[nH]c2cccc(Cl)c2c1NC(=O)CN1CCCCC1C (stereo not drawn),-34,-2,2,5,-47,5,nt,nt,nt,nt,nt
O=C(O)c1nn(CCOc2cccc(Br)c2)c(=O)c2ccccc12,-14,0,3,3,19,5,nt,nt,nt,nt,nt
O=C(Nc1ccc2ccccc2c1)c1ccccc1O,99*,-1,3,96*,-130,96*,94*,96*,102*,92*,64*
COc1ccc(-c2cc3ccc(OC)cc3cn2)cc1,68*,1,nt,46,-474,84*,5,17,59*,41,-4
Cc1ccc(C(=O)O/N=C(\N)Cc2ccc([N+](=O)[O-])cc2)c(Cl)c1,-7,1,-5,2,21,7,nt,nt,nt,nt,nt
CCc1ccc(Nc2nnc(SCC(=O)Nc3ccc(C(=O)O)cc3)s2)cc1,6,4,5,52*,21,53*,-12,51*,46,60*,8
COc1ccc(OC)c(NC(=O)COc2ccc3c(c2)CCC3)c1,-8,-5,nt,-3,16,-11,nt,nt,nt,nt,nt
Cc1cccc(C(=O)OCC(=O)N2CCCC2=O)c1O,2,2,nt,-12,-4,-8,nt,nt,nt,nt,nt
Cc1ccc(S(=O)(=O)c2c(C)cc(C)nc2Cl)cc1,62*,2,5,3,28,2,2,0,-5,-5,-3
CC(=Nc1ccc(C)cc1)c1sc2ccccc2c1O,94*,-22,20,90*,-53,96*,95*,96*,101*,85*,48
Cc1cc(C)cc(NC(=S)N=Nc2c(O)n(C)c3ccc(S(=O)(=O)N4CCOCC4)cc23)c1,-22,3,-1,6,-1,2,nt,nt,nt,nt,nt
CC(C)N1CCC1(C)C(=O)Nc1cccc2ccccc12 (stereo not drawn),nt,-1,nt,nt,-8,nt,nt,nt,nt,nt,nt
